The source of these data is ChEMBL document CHEMBL1143402 (PLoS Med, 2006).

Type in all cases: ADME, organism-based
Data set [1] has as its system Mycobacterium tuberculosis variant bovis. The experiment in a line: Drug metabolism in Mycobacterium bovis BCG Tokyo assessed as cell supernatant [14C]OPC-67683 metabolite level after 48 hrs by scintillation counting. In short, it runs like this: (§1)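 ^14C-labelled drug (0.5 mg/ml stock) added 15 µl to 585 µl 7H9/TN-ADC culture, incubated 48 h. Acetonitrile (2 volumes) added, then centrifuged. Supernatant counted by scintillation; pellet dissolved in 2 M NaOH, 1 h at 60 °C, then counted. DPM expressed relative to broth control supernatant.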

Data set [2] shares this test system. The experiment in a line: Drug metabolism in Mycobacterium bovis BCG Tokyo assessed as cell pellet [14C]OPC-67683 metabolite level after 48 hrs by scintillation counting. The procedure, abridged:
as §1

The test system is the same in data set [3]. The experiment in a line: Drug metabolism in OPC-67683 resistant Mycobacterium bovis BCG Tokyo assessed as cell supernatant [14C]OPC-67683 metabolite level after 48 hrs by scintillation counting. The procedure, abridged: as §1

Take `C[C@]1(COc2ccc(N3CCC(Oc4ccc(OC(F)(F)F)cc4)CC3)cc2)Cn2cc([N+](=O)[O-])nc2O1`: the Activity was 82% in data set [1], 22% in data set [2] and 105% in data set [3].
